HIF activator – HIF pathway transcriptional activators, primary screen, cell-based, U2OS HRE-luciferase, luminescence | U2OS HRE-luciferase reporter; normalized: DMSO 0%, desferrioxamine 100% | activation, % at 7.5 µM (by protocol) | actives 0.32% (n = 300,000) | AID 1910, 2009;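 active means mean activation of at least 10% of the iron chelator positive control signal, with at least half of replicates also reaching 10%; inconclusive means mean and replicate majority disagree about reaching 10%; inactive means mean and most replicates under 10%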
T cruzi repl – inhibitors of intracellular T. cruzi growth, primary screen, luminescence, NIH3T3 host cells | T. cruzi beta-gal in NIH3T3, 90 h | inhibition, % (concentration not given with the values) | actives 1.4% (n = 300,000) | AID 1885, 2009;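 active means mean inhibition across valid replicates above about 55%, limit read from the data; inconclusive means mean below that limit but half or more replicates reach it; inactive means mean below it, under half of replicates reach it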;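 further: signal also drops with host cell toxicity which is not excluded here; 0% = plate median of DMSO wells and 100% = zero luminescence signal; higher percent means less beta-gal luminescence so fewer parasites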
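System: NIH/3T3 fibroblasts plus reporter T. cruzi. Medium: DMEM plus 2% FBS. Probe or stimulus: 5000 reporter trypomastigotes per well. Compound: single 50 nL compound addition per well in DMSO. Incubation: co-culture of at least 90 h after 3 h attachment. Detection: GalScreen β-gal luminescence, detergent lysis, 60 min. Evaluation: parasite load inhibition, %.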
Calb FLC – C. albicans growth inhibition with fluconazole, primary screen, CaCi-2 strain, Alamar Blue fluorescence; C. albicans CaCi-2 (fluconazole-resistant clinical isolate) + fluconazole, 48 h; growth inhibition, % (concentration not given with the values); actives 0.57% (n = 300,000); AID 1979, 2009;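 active means growth inhibition above about 58% in most replicates, limit read from the data, passing the limit was not always enough; inconclusive means exactly half the replicates above a set limit; inactive means most replicates below a set limit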;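 further: all wells also contain fluconazole at 8 µg/ml as a sub-toxic cotreatment; 0% = median of DMSO wells and 100% = median of geldanamycin control wells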
Beta cell apopt – inhibitors of cytokine-induced beta cell apoptosis, primary screen, luminescence; INS-1E cytokine-induced death, ATP luminescence, 48 h; percent of positive-control rescue, neutral wells zero; actives 0.8% (n = 300,000); protection from apoptosis, % (concentration not given with the values);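 active means Every replicate reaches about 75%, or at least half do and their mean reaches it too, limit read from the data; inconclusive means At least half of replicates reach the limit but their mean does not; inactive means Under half of replicates reach the limit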;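 further: 0% = cytokine-treated negative control wells and 100% = positive control rescue; higher means more ATP so stronger rescue from cytokine killing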
CSC inhib – cancer stem cell viability inhibitors, primary screen, luminescence; cancer stem cell-like cells viability; inhibition, % at 7.5 µM; actives 1.1% (n = 300,000); AID 2717, 2010; in the data active means inhibition above about 75%; inconclusive means no clear call, values can overlap the other calls; tested in HMLE shEcad cells
PolyA inh – polyadenylation inhibitors in yeast reporter cells, primary screen, luminescence, S. cerevisiae; activity score, % at 12 µM; actives 0.02% (n = 300,000); S. cerevisiae SKY197-pL101 polyadenylation reporter, beta-gal luminescence; efflux-impaired pdr1/pdr3 knockout yeast; score 100 = 6 SD above DMSO;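 active means lowest replicate activity score at least 50, where 100 means six control SD above control mean; inconclusive means lowest score under 50 but half or more replicates reach 50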;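 further: yeast exposed to compound for 9 h at 30 °C; higher score means more reporter readthrough which indicates perturbed polyadenylation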
An asterisk follows results filed as active; ? = inconclusive; . = not tested or not shown. The list is not random: actives were taken first. Their share in the collection is about 3.1%.

SMILES	HIF activator	T cruzi repl	Calb FLC	Beta cell apopt	CSC inhib	PolyA inh
Cc1ccc(NNC(=O)C(=O)N2CCCCC2)cc1	-1	43	7	.	112*	-15
Cc1cc2oc(=O)cc(Cn3ncc(Cl)c(Cl)c3=O)c2cc1Cl	0	57*	18	110*	80*	-27
COc1ccc(C(=O)C2CCCN(Cc3cccn3-c3ccc(Cl)cn3)C2)c(OC)c1 (stereo not drawn)	0	79*	-10	8	.	24
Cc1cc(C(=O)OCC(=O)N2CCC(c3ccccc3)=N2)ccc1[N+](=O)[O-]	0	2	-5	1	-9	-1
Cn1cc(/C=C/c2cc[n+](C)cc2)c2cc(Cl)ccc21	-2	50	82*	95*	-9	-4
COC(=O)c1ccc(N2CCOCC2)c(NC(=O)Nc2cccc(OC)c2)c1	0	2	4	.	-7	6
C/C(=N\NC(=O)C(c1ccccc1)c1ccccc1)c1ccccn1	0	40	5	88*	29	-36
O=C(CCCOc1ccccc1)Nc1nc2ccccc2[nH]1	3	-16	-6	-5	11	5
Cc1ccc(/C=C/C(=O)c2ccc([N+](=O)[O-])o2)cc1	-1	25	48	109*	35	-3
O=C(Nc1cccc(F)c1)c1c(O)c2ccccc2[nH]c1=O	0	-6	12	2	8	-10
O=C(Nc1ccc(Cl)cc1)c1cc2c(cc1O)[nH]c1ccccc12	0	-14	-3	39	116*	-46
CC(NC(=O)c1ccc(OC2CCN(Cc3ccccn3)CC2)cc1)c1nccs1 (stereo not drawn)	1	-6	-13	2	0	30
C/C(=N\NC(=S)Nc1ccccc1C)c1cc2ccccc2o1	0	59*	26	78*	28	4
CCCCOC1CC(c2ccc(OCc3ccc(OC)cc3)c(OC)c2)N(C)O1 (stereo not drawn)	2	19	2	2	.	-7
CC(C)C[C@H](NC(=O)c1[nH]cnc1C(=O)N[C@H](C)c1ccccc1)C(=O)OC(C)(C)C	0	10	14	27	45	18
Cc1cc(C)c(O)c(-c2cc(C(=O)Nc3ccc(S(=O)(=O)N4CCOCC4)cc3)[nH]n2)c1	-1	2	-11	.	88*	1
COc1ccc(Nc2cc(Nc3cccc(OC)c3)ncn2)cc1	-9	43	-5	-2	49	-17
O=[N+]([O-])/C=C/c1cn(Cc2ccc(Cl)cc2)c2ccccc12	0	1	10	0	99*	-99
COc1ccc(C(CNC(=O)c2oc3cc(Br)ccc3c2C)N2CCCCC2)cc1 (stereo not drawn)	0	5	-18	3	-6	1
O=C(CCSc1ccc(Cl)cc1)N1CCN(c2ccc(O)cc2)CC1	1	63*	0	0	106*	-25
Cc1cc(C)c(S(=O)(=O)Nc2ccc3c4c(cccc24)CC3)c(C)c1	1	7	9	14	93*	-4
Oc1c(Br)cc(Br)cc1/C=N/Nc1ccc(Cl)nn1	-1	55*	83*	98*	100*	3
CCCCn1c(=N)n(CC(=O)C(C)(C)C)c2ccccc21	2	62*	-10	3	-5	5
CCCOCc1ccc(O)c2ncccc12	3	57*	90*	107*	32	6
COc1ccc2nc(NC(=O)CSc3nccc(C)n3)sc2c1	39*	-2	7	11	4	-18
SMILES	HIF activator	T cruzi repl	Calb FLC	Beta cell apopt	CSC inhib	PolyA inh
COc1cc(NC(=O)c2ccco2)c(OC)cc1NC(=O)Nc1cccc(Cl)c1	0	57*	-1	1	4	-15
COc1ccc(NC(=O)c2ccc(C)cc2)c(OC)c1	1	1	17	-6	1	-31
Cc1ccc(N=c2c([N+](=O)[O-])nn(-c3ccc4c(c3)OCCO4)n2O)c(Cl)c1	-2	75*	1	0	-4	-8
O=C(NCc1cccnc1)/C(=C/c1ccc(-c2cccc(C(F)(F)F)c2)o1)NC(=O)c1ccccc1	-1	35	19	0	1	-19
CC(OC(=O)CC(NC(=O)c1ccccc1Cl)c1ccccc1)C(=O)Nc1cccc(Cl)c1Cl (stereo not drawn)	0	8	11	0	2	20
COc1ccccc1Nc1ncnc2c1c(C)c(C)n2CCCN(C)C	1	58*	31	-3	1	5
CCCCN(C(=O)c1cc(Cl)nc2ccccc12)c1c(N)n(CCCC)c(=O)[nH]c1=O	1	-1	1	0	-5	2
Cc1cc(Cl)c(OCCOCCN2CCCCC2)c(Br)c1	-1	31	-20	3	63	13
Clc1cccc(N/N=C/c2ccc(N3CCOCC3)cc2)c1	2	60*	-20	8	66	-15
CC(C)CCCCCCNC(=S)Nc1ccc(S(=O)(=O)N2CCOCC2)cc1	0	5	0	98*	91*	0
CC1C/C(=C/c2ccncc2)C(=O)/C(=C/c2ccncc2)C1 (stereo not drawn)	-4	38	1	112*	77*	7
Nc1ccc(C(=O)OCC(=O)N2c3ccccc3Sc3ccccc32)cc1[N+](=O)[O-]	.	.	.	0	6	.
COc1ccccc1OCC(=O)NNc1c2ccccc2nc2ccccc12	0	32	13	8	1	-17
COCc1cc(C)nc(N/N=C/c2ccc(Cl)c(Cl)c2)c1C#N	0	-6	8	-2	.	14
COc1ccccc1C(=O)NCC(=O)OCC(=O)Nc1ccc2[nH]c(=O)[nH]c2c1	1	-9	4	4	-8	-10
Cc1ccc(NC(=O)COC(=O)C2CC2(Cl)Cl)cc1C (stereo not drawn)	0	-5	-3	-5	4	2
Cc1ccc(-c2nc(-c3cccnc3)sc2CC(=O)O)cc1	0	-10	14	-4	5	6
CC(=O)c1coc2c1cc(O)c1ccccc12	1	2	21	0	28	-20
COc1ccc(C(CNC(=O)c2ccc(-c3ccccc3)cc2)N(C)C)cc1OC (stereo not drawn)	2	23	-3	-3	-16	14
CCN(CC)CCCN(C(=O)c1ccco1)c1nc(-c2ccc(C)cc2)cs1	0	33	-33	7	2	-3
CC1CCC(C(C)C)C(OC(=O)C[n+]2cc(-c3ccc(Cl)cc3)n3c2CCC3)C1 (stereo not drawn)	0	60*	-3	5	13	-10
COc1ccc(C=C2C=C(C(C)(C)C)C(=O)C(C(C)(C)C)=C2)cc1OC	-6	75*	-5	-4	?	5

From PubChem
